What is called IC50 is the concentration that gives 50% inhibition.

For assay [1], the system named is T47D. The assay is described as follows: Cytotoxicity against human T47D cells assessed as reduction in cell viability after 3 hrs by MTT assay. For orientation: Tetrazolium dyes change colour on reduction, which living cells bring about.
In the next assay the test system is MDA-MB-435. Put plainly: Cytotoxicity against human MDA-MB-435 assessed as growth inhibition at 10 uM by NCI protocol relative to control. The format is functional, cell-based. In a few lines: (§1)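 Run by NCI as a single-dose screen at 10 μM across the sixty-cell-line panel, which covers nine human tumour tissue types. The read-out is percent growth inhibition of treated cells relative to untreated cells.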

The next assay concerns EKVX. The assay is described as follows: Cytotoxicity against human EKVX assessed as growth inhibition at 10 uM by NCI protocol relative to control. Format: functional. Conditions: read-out: GI. An outline of the steps: as §1
For assay [2], the system named is T47D. The assay is described as follows: Cytotoxicity against human T-47D assessed as growth inhibition at 10 uM by NCI protocol relative to control. Format: functional. The note with it: read-out: GI. In a few lines: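 Run by the NCI under its standard protocol: one dose of 10 μM against a sixty-line panel from nine human tumour tissues. Result given as percent growth inhibition of treated cells relative to untreated cells.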

The test system of a further assay is Hs-578T. Put plainly: Cytotoxicity against human HS 578T assessed as growth inhibition at 10 uM by NCI protocol relative to control. The note with it: read-out: GI. Format: functional. In a few lines:
as §1

The subject of another assay is A498. Put plainly: Cytotoxicity against human A498 assessed as growth inhibition at 10 uM by NCI protocol relative to control. Format: functional. The note with it: read-out: GI. An outline of the steps:
as §1

In another assay the test system is HOP-92. Put plainly: Cytotoxicity against human HOP-92 assessed as growth inhibition at 10 uM by NCI protocol relative to control. The format is functional. Conditions: read-out: GI. In a few lines:
as §1

Active and inactive are the calls of the source. The calls are words filed in the database; no cut-off is given here.

On to `O=c1cc(N2CCNCC2)c2cc(F)ccc2[nH]1`, for which the half-inhibitory concentration (IC50) with T47D [1] amounted to 37.7 µM. For the same compound, in the assay on MDA-MB-435, the “growth inhibition (GI)” value was “inactive”. Further, the inhibition of growth at 10 µM with EKVX amounted to 56.2%; in the assay with T47D [2] it was 10.5%; in the assay on Hs-578T, 19.6%; in the assay with A498 it was 26%.

In the case of `O=c1cc(N2CCNCC2)c2ccccc2n1-c1ccccc1`, the inhibition of growth at 10 µM in the assay on HOP-92 is 17%. Further, the half-inhibitory concentration (IC50) in the assay on T47D [1] is 92.1 µM. Moreover, the “growth inhibition (GI)” value with MDA-MB-435 is “inactive”.

Source of the values: ChEMBL document CHEMBL4819122, “Novel 4-(piperazin-1-yl)quinolin-2(1H)-one bearing thiazoles with antiproliferative activity through VEGFR-2-TK inhibition” (Bioorg Med Chem, 2021).
